Experimental data published in ChEMBL document CHEMBL1149895, “Steroids and flavonoids from Physalis alkekengi var. franchetii and their inhibitory effects on nitric oxide production” (J Nat Prod, 2008).

System: RAW264.7
Experiment: Inhibition of LPS-induced nitric oxide production in mouse RAW264.7 cells assessed as nitrite formation
Type: functional, cell-based
How it was run: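 RAW 264.7 cells in RPMI 1640 with 10% heat-inactivated FBS, penicillin and streptomycin, seeded at 1 × 10^5 cells/well and allowed to adhere 2 h at 37 °C in 5% CO2. LPS 1 µg/mL with or without compound (DMSO 0.2% v/v final) for 24 h. Supernatant nitrite read by Griess reagent against a 0–100 µM sodium nitrite line. Inhibition taken relative to LPS-only and untreated wells. Triplicate, mean ± SD of three independent experiments.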

IC50 [µM] | SMILES
64.3 | C[C@]12CCC(=O)C=C1CC[C@@H]1[C@@H]2[C@@H](O)C[C@@]2(C)[C@H]1CC[C@]2(O)C(=O)CO [HYDROCORTISONE]
64 | C[C@]12C(=O)C[C@H](O)C=C1C=C[C@@H]1[C@@H]2CC[C@]2(O)C(=O)O[C@@]3(C)[C@H]4C[C@]5(C)[C@@H](CO[C@@]16O[C@@]32[C@H]5C6=O)C(=O)O4 [ISOPHYSALIN G]
2.23 | COc1cc(O)c2c(=O)c(O)c(-c3ccc(OC)c(O)c3)oc2c1 [OMBUINE]
2.57 | C=C1C(=O)O[C@@H]2C[C@@]1(C)[C@@H]1C(=O)[C@]3(O)O[C@]14[C@@]2(C)OC(=O)[C@@]4(O)CC[C@H]1[C@H]3[C@H](O)C=C2CC=CC(=O)[C@@]21C [PHYSALIN A]
84 | CO[C@H]1C=C2C=C[C@@H]3[C@H](CC[C@]4(O)C(=O)O[C@@]5(C)[C@H]6C[C@](C)([C@H](C)C(=O)O6)[C@H]6[C@@]3(O)C(=O)O[C@@]654)[C@@]2(C)C(=O)C1 [PHYSALIN I]
17.1 | C[C@@H]1C(=O)O[C@@H]2C[C@@]1(C)[C@@H]1C(=O)[C@]3(O)O[C@]14[C@@]2(C)OC(=O)[C@@]4(O)CC[C@H]1[C@H]3[C@H](O)C=C2CC=CC(=O)[C@@]21C [PHYSALIN O]
79.2 | C[C@]12C(=O)C[C@@H](O)CC1=CC[C@@H]1[C@@H]2CC[C@]2(O)C(=O)O[C@@]3(C)[C@H]4C[C@]5(C)[C@@H](CO[C@@]16O[C@@]32[C@H]5C6=O)C(=O)O4 [PHYSALIN Y]
75.7 | C[C@]12C(=O)C[C@@H](O)C=C1C=C[C@@H]1[C@@H]2CC[C@]2(O)C(=O)O[C@@]3(C)[C@H]4C[C@]5(C)[C@@H](CO[C@@]16O[C@@]32[C@H]5C6=O)C(=O)O4 [PHYSALIN Z]

SMILES | IC50 [µM]
O=c1cc(-c2ccc(O)c(O)c2)oc2cc(O)cc(O)c12 [LUTEOLIN] | 7.39
C[C@]12C(=O)C=CCC1=CC[C@@H]1[C@@H]2CC[C@]2(O)C(=O)O[C@@]3(C)[C@H]4C[C@]5(C)[C@@H](CO[C@@]16O[C@@]32[C@H]5C6=O)C(=O)O4 [PHYSALIN B] | 0.84
C[C@@]12C[C@H]3OC(=O)[C@@H]1CO[C@]14O[C@]5([C@H]2C1=O)[C@@](O)(CC[C@H]1[C@H]4C[C@H]2O[C@]24CC=CC(=O)[C@]14C)C(=O)O[C@@]35C [PHYSALIN F] | 0.33
